Reference: ChEMBL document CHEMBL3865782 (2016)
≈ marks a conversion by molar mass, not a printed value. Calls of active or inactive are those of the source. The rule behind the calls is not given here.

Key:
Assay type in all cases: functional
Bacillus subtilis [1] = assay: Antibacterial activity against Bacillus subtilis ATCC 47096 assessed as induction of membrane depolarization after 30 mins by DiOC2(3) dye based flow cytometric analysis
Summary of the method: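 Three independent LB cultures grown to OD600 0.5 were diluted into PBS containing DiOC2(3) with DMSO vehicle, 5 μM CCCP (positive control), or 0.1–1.0 μM compound. Cells were mixed 30 min at ~22 °C and analysed by flow cytometry. Red/green fluorescence ratio geometric means were normalized to vehicle.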

Pseudomonas putida = assay: Antibacterial activity against Pseudomonas putida KT2440 after 16 to 18 hrs by microbroth dilution assay
Summary of the method: (§1)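 CLSI microbroth dilution. Compound was two-fold serially diluted from a 64 μM starting concentration into wells holding ~5 × 10^4 CFU of the test strain. After 16–18 h incubation, the MIC was taken as the lowest concentration causing no visible turbidity.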

Bacillus subtilis [2] = assay: Antibacterial activity against Bacillus subtilis ATCC 47096 assessed as induction of membrane damage after 30 mins by propidium iodide staining based fluorescent microscopic analysis
Summary of the method: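 Cells grown in LB at 37 °C to OD600 0.5 were resuspended in PBS pH 7.4 with DMSO vehicle, 8, 32 or 64 μM compound for 30 min at ~22 °C. Cells were then washed, stained with 10 μM propidium iodide for 15 min, immobilized in agarose, and imaged by confocal fluorescence and DIC microscopy.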

Candida albicans = assay: Antifungal activity against Candida albicans after 16 to 18 hrs by microbroth dilution assay
Summary of the method: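 CLSI microbroth dilution in YPD at 30 °C with aeration. Two-fold serial dilutions started at 128 μM, with ~5 × 10^4 CFU per well. Turbidity was inspected after 16–18 h. The MIC was the lowest concentration inhibiting visible growth.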

[3] = Antifungal activity against Zygosaccharomyces rouxii after 40 to 42 hrs by microbroth dilution assay
Summary of the method: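 CLSI microdilution in YPD at 30 °C with aeration. Two-fold serial dilutions started at 64 μM, with ~5 × 10^4 CFU per well. Incubation was extended to 40–42 h before turbidity inspection. The MIC was the lowest concentration inhibiting visible growth.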

Escherichia coli [4] = assay: Antibacterial activity against Escherichia coli DH5alpha after 16 to 18 hrs by microbroth dilution assay; conditions: DH5[alpha]; summary of the method: as §1
Bacillus subtilis [5] = assay: Bactericidal activity against Bacillus subtilis ATCC 47096 after 16 hrs; conditions: ATCC 47096, 16 h, read-out: MBC=>99.9
[6] = Antifungal activity against Saccharomyces cerevisiae after 16 to 18 hrs by microbroth dilution assay
Summary of the method: (§2)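 Yeast grown in YPD at 30 °C with aeration. CLSI microdilution used two-fold dilutions from a 64 μM start and ~5 × 10^4 CFU per well. Visible turbidity was scored at 16–18 h. The MIC was the lowest concentration without visible growth.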

[7] = test system: Mycolicibacterium smegmatis; assay: Antibacterial activity against Mycobacterium smegmatis NRRL B-14616 after 16 to 18 hrs by microbroth dilution assay
Summary of the method: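 Broth microdilution following CLSI, in LB with 0.05% Tween 80 at 37 °C with aeration. Two-fold serial dilutions started at 64 μM, with ~5 × 10^4 CFU per well. Wells were read by visible turbidity after 16–18 h. The MIC was the lowest concentration preventing visible growth.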

[8] = Antifungal activity against Kluyveromyces lactis after 16 to 18 hrs by microbroth dilution assay; summary of the method: as §2
Bacillus subtilis [9] = assay: Antibacterial activity against Bacillus subtilis ATCC 47096 after 16 to 18 hrs by microbroth dilution assay
Summary of the method: (§3)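 Broth microdilution per CLSI in LB at 37 °C with aeration. Twofold serial dilutions from a starting concentration of 64 μM were added to wells holding ~5 × 10^4 CFU of the test strain. Turbidity was read after 16–18 h. MIC was taken as the lowest concentration with no visible growth.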

Bacillus subtilis [10] = assay: Antibacterial activity against Bacillus subtilis subsp. subtilis str. 168 after 16 to 18 hrs by microbroth dilution assay
Summary of the method: (§4)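 Broth microdilution following CLSI, in LB at 37 °C with aeration. Starting at 64 μM, two-fold serial dilutions were added to wells holding ~5 × 10^4 CFU. Turbidity was inspected after 16–18 h. The MIC was the lowest concentration that inhibited visible growth.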

Bacillus cereus = assay: Antibacterial activity against Bacillus cereus ATCC 4342 after 16 to 18 hrs by microbroth dilution assay; summary of the method: as §4
Staphylococcus aureus = assay: Antibacterial activity against Methicillin-resistant Staphylococcus aureus USA300 after 16 to 18 hrs by microbroth dilution assay; summary of the method: as §3
Bacillus subtilis [11] = assay: Antibacterial activity against Bacillus subtilis P10B derived after 10 passage in presence of JBIR-100 after 16 to 18 hrs by microbroth dilution assay
Summary of the method: (§5)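 Mutants were derived from B. subtilis ATCC 47096 in three independent cultures. Each was passaged 10 times every 24 h at 37 °C in LB, starting at 0.5× MIC and raised in 0.5× MIC steps. Isolates were restreaked three times on drug-free LB agar to confirm stability.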

Debaryomyces hansenii = assay: Antifungal activity against Debaryomyces hansenii after 16 to 18 hrs by microbroth dilution assay; summary of the method: as §2
Bacillus subtilis [12] = assay: Antibacterial activity against Bacillus subtilis P10C derived after 10 passage in presence of JBIR-100 after 16 to 18 hrs by microbroth dilution assay; summary of the method: as §5
Bacillus subtilis [13] = assay: Antibacterial activity against Bacillus subtilis P10A derived after 10 passage in presence of JBIR-100 after 16 to 18 hrs by microbroth dilution assay; summary of the method: as §5
Bacillus subtilis [14] = assay: Bactericidal activity against Bacillus subtilis ATCC 47096 at 8 to 32 uM after 16 hrs
Summary of the method: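 Mid-exponential cultures (OD600 0.4, diluted 1000-fold from stationary cultures into LB) were treated with vehicle (DMSO), 8, 16 or 32 μM at 37 °C. OD595 was read every 10 min for 16 h with shaking between reads. Values were normalized to 0.4 at t = 0 and averaged over three independent cultures.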

Escherichia coli [15] = assay: Antibacterial activity against Escherichia coli MC1061 after 16 to 18 hrs by microbroth dilution assay; summary of the method: as §1
Bacillus thuringiensis = assay: Antibacterial activity against Bacillus sp. Al Hakam after 16 to 18 hrs by microbroth dilution assay; summary of the method: as §4
Enterococcus faecium = assay: Antibacterial activity against Vancomycin-resistant Enterococcus faecium U503 after 16 to 18 hrs by microbroth dilution assay; summary of the method: as §3
Bacillus subtilis [16] = assay: Antibacterial activity against Bacillus subtilis P10A derived after 10 passage in presence of JBIR-100 after 16 to 18 hrs by microbroth dilution assay relative to Bacillus subtilis ATCC 47096
Bacillus subtilis [17] = assay: Antibacterial activity against Bacillus subtilis P10B derived after 10 passage in presence of JBIR-100 after 16 to 18 hrs by microbroth dilution assay relative to Bacillus subtilis ATCC 47096
Bacillus subtilis [18] = assay: Antibacterial activity against Bacillus subtilis P10C derived after 10 passage in presence of JBIR-100 after 16 to 18 hrs by microbroth dilution assay relative to Bacillus subtilis ATCC 47096

SMILES	MIC (Bacillus subtilis [9])	MIC (Bacillus subtilis [11])	MIC (Bacillus subtilis [12])	MIC (Bacillus subtilis [13])	fold change (FC) (Bacillus subtilis [16])	fold change (FC) (Bacillus subtilis [17])	fold change (FC) (Bacillus subtilis [18])	also measured
CO[C@H]1/C=C/C=C(\C)C[C@H](C)[C@H](O)[C@H](C)/C=C(C)/C=C(\C)C(=O)O[C@@H]1[C@@H](C)[C@@H](O)[C@H](C)[C@@]1(O)C[C@@H](OC(=O)/C=C/C(=O)O)[C@H](C)[C@@H](C(C)C)O1	8 µM (≈ 5.64 µg/mL)	16 µM	16 µM	16 µM				Activity (Bacillus subtilis [1]): Dose-dependent effect; MIC (Pseudomonas putida): > 64 µM; Activity (Bacillus subtilis [2]): Dose-dependent effect; MIC (Candida albicans): > 128 µM; MIC [3]: 32 µM (≈ 22.6 µg/mL); MIC (Escherichia coli [4]): > 64 µM; MBC (Bacillus subtilis [5]): 16 µM (≈ 11.3 µg/mL); MIC [6]: > 64 µM; MIC [7]: > 64 µM; MIC [8]: > 64 µM; MIC (Bacillus subtilis [10]): 8 µM (≈ 5.64 µg/mL); MIC (Bacillus cereus): 4 µM (≈ 2.82 µg/mL); MIC (Staphylococcus aureus): 4 µM (≈ 2.82 µg/mL); MIC (Debaryomyces hansenii): 8 µM (≈ 5.64 µg/mL); Activity (Bacillus subtilis [14]): Active; MIC (Escherichia coli [15]): > 64 µM; MIC (Bacillus thuringiensis): 4 µM (≈ 2.82 µg/mL); MIC (Enterococcus faecium): 16 µM (≈ 11.3 µg/mL)
CC1(C)S[C@@H]2[C@H](NC(=O)[C@H](N)c3ccccc3)C(=O)N2[C@H]1C(=O)O [AMPICILLIN]	0.125 µM (≈ 0.0437 µg/mL)	0.125 µM	0.125 µM	0.125 µM				
O=C(N[C@H](CO)[C@H](O)c1ccc([N+](=O)[O-])cc1)C(Cl)Cl [CHLORAMPHENICOL]	8 µM (≈ 2.59 µg/mL)	8 µM	8 µM	4 µM	2	2	2	
O=C(O)c1cn(C2CC2)c2cc(N3CCNCC3)c(F)cc2c1=O [CIPROFLOXACIN]	0.125 µM (≈ 0.0414 µg/mL)	0.125 µM	0.125 µM	0.125 µM				
NC[C@H]1O[C@H](O[C@H]2[C@H](O)[C@@H](O[C@H]3O[C@H](CO)[C@@H](O)[C@H](N)[C@H]3O)[C@H](N)C[C@@H]2N)[C@H](O)[C@@H](O)[C@@H]1O [KANAMYCIN]	256 µM (≈ 124 µg/mL)	64 µM	64 µM	128 µM	2 - 4	2 - 4	2 - 4	
CO[C@H]1/C=C/O[C@@]2(C)Oc3c(C)c(O)c4c(O)c(c(/C=N/N5CCN(C)CC5)c(O)c4c3C2=O)NC(=O)/C(C)=C\C=C\[C@H](C)[C@H](O)[C@@H](C)[C@@H](O)[C@@H](C)[C@H](OC(C)=O)[C@@H]1C [RIFAMPIN]	0.0625 µM (≈ 0.0514 µg/mL)	0.125 µM	0.125 µM	0.25 µM	2 - 4	2 - 4	2 - 4	
Oc1cc(Cl)ccc1Oc1ccc(Cl)cc1Cl [TRICLOSAN]	8 µM (≈ 2.32 µg/mL)	8 µM	8 µM	8 µM				
CN[C@H](CC(C)C)C(=O)N[C@H]1C(=O)N[C@@H](CC(N)=O)C(=O)N[C@H]2C(=O)N[C@H]3C(=O)N[C@H](C(=O)N[C@H](C(=O)O)c4cc(O)cc(O)c4-c4cc3ccc4O)[C@H](O)c3ccc(c(Cl)c3)Oc3cc2cc(c3O[C@@H]2O[C@H](CO)[C@@H](O)[C@H](O)[C@H]2O[C@H]2C[C@](C)(N)[C@H](O)[C@H](C)O2)Oc2ccc(cc2Cl)[C@H]1O [VANCOMYCIN]	0.125 µM (≈ 0.181 µg/mL)	0.0625 µM	0.0625 µM	0.125 µM	2	2	2	
